Laboratory results from PubChem BioAssay AID488828 (Molecular Libraries Program, Specialized Chemistry Center, …, 2010).
The source made the active and inactive calls.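 The calls were made as follows: active = IC50 at or below 10 µM; inactive = the rest.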

target: Transitional endoplasmic reticulum ATPase (Homo sapiens) (UniProt P55072); experiment: inhibition of purified VCP ATP hydrolysis – biochemical, hit optimization round 2, SAR follow-up (AID 488828); conditions: purified p97 ATPase, Kinase-Glo ATP luminescence
Sequence (P55072 whole entry, looked up): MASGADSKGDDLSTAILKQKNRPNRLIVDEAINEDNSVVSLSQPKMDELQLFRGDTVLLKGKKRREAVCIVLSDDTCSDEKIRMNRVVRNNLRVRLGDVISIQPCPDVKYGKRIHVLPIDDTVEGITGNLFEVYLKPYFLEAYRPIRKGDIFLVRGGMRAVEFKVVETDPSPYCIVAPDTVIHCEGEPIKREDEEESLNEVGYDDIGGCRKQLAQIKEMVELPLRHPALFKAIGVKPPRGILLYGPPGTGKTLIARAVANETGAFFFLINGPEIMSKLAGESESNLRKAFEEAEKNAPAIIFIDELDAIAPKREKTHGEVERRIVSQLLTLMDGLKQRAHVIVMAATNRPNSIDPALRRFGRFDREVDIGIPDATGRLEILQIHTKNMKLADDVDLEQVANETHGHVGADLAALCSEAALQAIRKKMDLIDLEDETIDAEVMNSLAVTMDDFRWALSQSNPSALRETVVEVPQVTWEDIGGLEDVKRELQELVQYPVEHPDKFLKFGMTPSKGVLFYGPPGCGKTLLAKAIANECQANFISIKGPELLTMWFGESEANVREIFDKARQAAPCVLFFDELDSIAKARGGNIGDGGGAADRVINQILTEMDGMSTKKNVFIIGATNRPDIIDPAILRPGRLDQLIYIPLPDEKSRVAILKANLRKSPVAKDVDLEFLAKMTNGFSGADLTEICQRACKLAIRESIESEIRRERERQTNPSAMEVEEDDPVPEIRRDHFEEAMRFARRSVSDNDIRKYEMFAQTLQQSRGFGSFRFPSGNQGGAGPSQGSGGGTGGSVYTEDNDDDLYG
Procedure, shortened: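 Test system: Purified human p97 (valosin-containing protein) ATPase | Technique: Kinase-Glo Plus luminescence of residual ATP | Timing: 10 min room-temperature enzyme–compound preincubation, 30 min 37 °C ATP reaction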

SMILES | IC50
Cc1ccc(Nc2nc(NCc3ccccc3)c3ccccc3n2)cc1F | 0.9 µM
O=C(C1CCCN(S(=O)(=O)c2cnc[nH]2)C1)N(CCc1ccccc1)Cc1ccccc1 (stereo unspecified) | > 30 µM (inactive)
COc1cccc(CNc2nc(Nc3cccc(Cl)c3)nc3ccccc23)c1 | 1 µM
COc1ccc2nc(NCc3ccccc3)nc(NCc3ccccc3)c2c1 | 7.5 µM
CC(=O)Nc1ccc(NC(=O)c2ccccc2F)cc1 | > 30 µM (inactive)
Clc1cccc(CNc2nc(Cl)nc3ccccc23)c1 | > 30 µM (inactive)
CC(C)(C)NC(=O)Nc1ccc2nccnc2c1 | > 30 µM (inactive)
Clc1ccc2nc(NCc3ccccc3)nc(NCc3ccccc3)c2c1 | 1.6 µM
Cc1ccccc1CNc1nc(Nc2cccc(Cl)c2)nc2ccccc12 | 4.2 µM
O=C(NCc1ccco1)c1cc(S(=O)(=O)N2CCOCC2)ccc1Cl | > 30 µM (inactive)
Clc1nc(NCc2ccccc2Br)c2ccccc2n1 | > 30 µM (inactive)
CC(C)Sc1oc(-c2ccco2)nc1S(=O)(=O)c1ccc(F)cc1 | 3 µM
Cc1cccc(CNc2nc(Nc3cccc(Cl)c3)nc3ccccc23)c1 | 2.3 µM
Cc1c(F)cccc1Nc1nc(NCc2ccccc2)c2ccccc2n1 | 0.9 µM
Cc1cccc(CNc2nc(Cl)nc3ccccc23)c1 | > 30 µM (inactive)
Clc1cccc(CNc2nc(Nc3cccc(Cl)c3)nc3ccccc23)c1 | 5 µM
COc1cccc2c(NCc3ccccc3)nc(NCc3ccccc3)nc12 | 0.6 µM
Cc1ccc(CNc2nc(Nc3cccc(Cl)c3)nc3ccccc23)cc1 | 1.4 µM
Clc1cccc(Nc2nc(NCc3cccc(Br)c3)c3ccccc3n2)c1 | 3.7 µM
CC(C)n1c2ccccc2c2nnc(SCC(=O)OCN3C(=O)c4ccccc4C3=O)nc21 | > 30 µM (inactive)
Fc1cccc(CNc2nc(Cl)nc3ccccc23)c1 | > 30 µM (inactive)
Clc1nc(NCc2cccc(Br)c2)c2ccccc2n1 | > 30 µM (inactive)
Fc1cccc2c(NCc3ccccc3)nc(NCc3ccccc3)nc12 | 3.1 µM

SMILES | IC50
CCN(CC)c1ccc2cc(-c3nc4ccccc4[nH]3)c(=O)oc2c1 | 1.4 µM
FC(F)(F)c1ccc2c(NCc3ccccc3)nc(NCc3ccccc3)nc2c1 | 9.1 µM
Clc1nc(NCc2ccccc2Cl)c2ccccc2n1 | > 30 µM (inactive)
c1ccc(CNc2nc(N3CCc4ccccc43)nc3ccccc23)cc1 | 2 µM
Fc1ccccc1-c1nc(NCc2ccccc2)c2ccccc2n1 | 1.1 µM
c1ccc(CNc2nc(N3CCCc4ccccc43)nc3ccccc23)cc1 | 4.4 µM
O=[N+]([O-])c1cccc(Nc2nc(NCc3ccccc3)c3ccccc3n2)c1 | 5.2 µM
COc1ccc(CNc2nc(Nc3cccc(Cl)c3)nc3ccccc23)cc1 | 2.3 µM
c1ccc(CNc2nc(N3CCNc4ccccc43)nc3ccccc23)cc1 | 0.4 µM
Cc1ccc(F)cc1Nc1nc(NCc2ccccc2)c2ccccc2n1 | 0.8 µM
Clc1ccc2c(NCc3ccccc3)nc(NCc3ccccc3)nc2c1 | 5.5 µM
COc1c(Cl)cccc1Nc1nc(NCc2ccccc2)c2ccccc2n1 | 0.9 µM
Brc1cccc2c(NCc3ccccc3)nc(NCc3ccccc3)nc12 | 3.3 µM
Clc1ccc(CNc2nc(Cl)nc3ccccc23)cc1 | > 30 µM (inactive)
Cc1ccc(Cl)cc1Nc1nc(NCc2ccccc2)c2ccccc2n1 | 0.8 µM
COc1c(F)cccc1Nc1nc(NCc2ccccc2)c2ccccc2n1 | 1.7 µM
Clc1cccc(Nc2nc(NCc3ccccc3Br)c3ccccc3n2)c1 | 4 µM
Cc1ccc(C2=[N+]([O-])C3(CCCCC/C3=N\O)N(O)C2(C)C)o1 (stereo unspecified) | > 30 µM (inactive)
COc1ccc(CNc2nc(Cl)nc3ccccc23)cc1 | > 30 µM (inactive)
COc1ccc(Nc2nc(NCc3ccccc3)c3ccccc3n2)cc1F | 0.9 µM
Clc1cccc(Nc2nc(NCc3ccccc3Cl)c3ccccc3n2)c1 | 4.7 µM
O=S(=O)(NC1CCCCC1)c1ccc(Br)cc1 | > 30 µM (inactive)

Results, then the compound that gave them:

IC50 | SMILES
2.6 µM | c1ccc(Nc2nc(Nc3ccccc3)c3ccccc3n2)cc1
> 30 µM (inactive) | Cc1ccc(CNc2nc(Cl)nc3ccccc23)cc1
> 30 µM (inactive) | Fc1ccccc1CNc1nc(Cl)nc2ccccc12
inactive | COc1ccc(Nc2nc(Nc3ccc(OC)cc3)c3ccccc3n2)cc1
> 30 µM (inactive) | COc1ccc(C)cc1NC(=O)c1[nH]c(C)c(C(C)=O)c1C
> 30 µM (inactive) | Clc1nc(NCc2ccc(Br)cc2)c2ccccc2n1
2.6 µM | Fc1ccc2c(NCc3ccccc3)nc(NCc3ccccc3)nc2c1
0.7 µM | Cc1c(Cl)cccc1Nc1nc(NCc2ccccc2)c2ccccc2n1
1.5 µM | Fc1ccc(CNc2nc(Nc3cccc(Cl)c3)nc3ccccc23)cc1
0.7 µM | Cc1cc(F)cc(Nc2nc(NCc3ccccc3)c3ccccc3n2)c1
> 30 µM (inactive) | CC1(C)N(O)CC(c2cccs2)=[N+]1[O-]
2.2 µM | Clc1cccc2nc(NCc3ccccc3)nc(NCc3ccccc3)c12
inactive | Brc1ccc2c(NCc3ccccc3)nc(NCc3ccccc3)nc2c1
2.2 µM | Cc1ccc2c(NCc3ccccc3)nc(NCc3ccccc3)nc2c1
> 30 µM (inactive) | CN1CCN(S(=O)(=O)c2ccc(NC(=O)c3cccc(S(=O)(=O)N4CCCC4)c3)cc2)CC1
6.7 µM | COc1ccc(F)cc1Nc1nc(NCc2ccccc2)c2ccccc2n1
1.2 µM | Fc1cccc(CNc2nc(Nc3cccc(Cl)c3)nc3ccccc23)c1
1.6 µM | COc1ccccc1CNc1nc(Nc2cccc(Cl)c2)nc2ccccc12

IC50 | SMILES
4.4 µM | COc1cc2nc(NCc3ccccc3)nc(NCc3ccccc3)c2cc1OC
4.7 µM | Fc1ccc2nc(NCc3ccccc3)nc(NCc3ccccc3)c2c1
7.4 µM | Clc1cccc(Nc2nc(NCc3ccc(Br)cc3)c3ccccc3n2)c1
inactive | N#Cc1ccc2c(NCc3ccccc3)nc(NCc3ccccc3)nc2c1
1.8 µM | Fc1ccccc1CNc1nc(Nc2cccc(Cl)c2)nc2ccccc12
> 30 µM (inactive) | CCOC(=O)NC(NC(=O)OCC)C(=O)c1ccc(F)cc1
0.6 µM | c1ccc(CNc2nc(N3CCOc4ccccc43)nc3ccccc23)cc1
> 30 µM (inactive) | Cc1ccccc1CNc1nc(Cl)nc2ccccc12
> 30 µM (inactive) | COc1cccc(CNc2nc(Cl)nc3ccccc23)c1
5.2 µM | Ic1cccc(Nc2nc(NCc3ccccc3)c3ccccc3n2)c1
> 30 µM (inactive) | O=C1C(C=NCC2CCCO2)=C(O)c2ccccc21 (stereo unspecified)
1.1 µM | COc1ccc(Cl)cc1Nc1nc(NCc2ccccc2)c2ccccc2n1
2.8 µM | Clc1ccc(CNc2nc(Nc3cccc(Cl)c3)nc3ccccc23)cc1
> 30 µM (inactive) | COc1ccccc1CNc1nc(Cl)nc2ccccc12
> 30 µM (inactive) | Fc1ccc(CNc2nc(Cl)nc3ccccc23)cc1
5.7 µM | COc1ccc2c(NCc3ccccc3)nc(NCc3ccccc3)nc2c1
1.2 µM | Fc1cccc2nc(NCc3ccccc3)nc(NCc3ccccc3)c12

same assay, conditions: purified p97 ATPase, Kinase-Glo ATP luminescence; at 30 µM (top of the series)

inhibition | SMILES
inactive | Clc1ccc(Nc2nc(Nc3cccc(Cl)c3)nc3ccccc23)cc1
